Data: ChEMBL document CHEMBL1154292, “Discovery and optimization of novel 4-[(aminocarbonyl)amino]-N-[4-(2-aminoethyl)phenyl]benzenesulfonamide ghrelin receptor antagonists” (Bioorg Med Chem Lett, 2009)

Assays:
[1] = target: T1, Growth hormone secretagogue receptor type 1 (Homo sapiens, UniProt Q92847); assay: Agonist activity at human GHS-R1a assessed as maximum activation at 10 uM relative to ghrelin by aequorin assay; format: functional
Summary of the method: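 Agonist mode of the hGHS-R1a aequorin bioluminescence assay. Compound tested up to a maximum of 10 μM. Peak response is expressed as maximum % activation relative to ghrelin. Values are means of two or three experiments.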

[2] = target: T1, Growth hormone secretagogue receptor type 1; assay: Inhibition of human GHS-R1a
[3] = target: T1, Growth hormone secretagogue receptor type 1; assay: Inhibition of human GHS-R1a at 6.25 uM
[4] = target: T2, Beta-3 adrenergic receptor (Homo sapiens, UniProt P13945); assay: Inhibition of human adrenergic beta3 receptor
[5] = target: T2, Beta-3 adrenergic receptor; assay: Agonist activity at human adrenergic beta3 receptor; format: functional
[6] = target: T1, Growth hormone secretagogue receptor type 1; assay: Displacement of [35S]MK0677 from human GHS-R1a
Summary of the method: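 Competitive binding at GHS-R1a using [35S]-MK-0677 as the radiolabeled probe. IC50 values are means of two or three experiments.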

[7] = target: T1, Growth hormone secretagogue receptor type 1; assay: Antagonist activity at human GHS-R1a expressed in HEK293 cells assessed as inhibition of ghrelin-stimulated intracellular calcium mobilization; format: functional, cell-based

T1 sequence (Q92847 whole entry): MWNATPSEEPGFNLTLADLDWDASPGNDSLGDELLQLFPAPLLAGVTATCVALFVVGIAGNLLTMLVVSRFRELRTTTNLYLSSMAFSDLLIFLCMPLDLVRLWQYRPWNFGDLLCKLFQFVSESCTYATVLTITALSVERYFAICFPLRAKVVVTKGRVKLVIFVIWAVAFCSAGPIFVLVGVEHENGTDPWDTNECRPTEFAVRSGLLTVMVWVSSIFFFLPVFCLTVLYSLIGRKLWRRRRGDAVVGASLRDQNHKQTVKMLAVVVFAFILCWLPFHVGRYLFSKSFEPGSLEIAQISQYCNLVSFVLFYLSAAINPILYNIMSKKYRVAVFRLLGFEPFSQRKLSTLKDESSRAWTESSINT
T2 sequence (P13945 whole entry): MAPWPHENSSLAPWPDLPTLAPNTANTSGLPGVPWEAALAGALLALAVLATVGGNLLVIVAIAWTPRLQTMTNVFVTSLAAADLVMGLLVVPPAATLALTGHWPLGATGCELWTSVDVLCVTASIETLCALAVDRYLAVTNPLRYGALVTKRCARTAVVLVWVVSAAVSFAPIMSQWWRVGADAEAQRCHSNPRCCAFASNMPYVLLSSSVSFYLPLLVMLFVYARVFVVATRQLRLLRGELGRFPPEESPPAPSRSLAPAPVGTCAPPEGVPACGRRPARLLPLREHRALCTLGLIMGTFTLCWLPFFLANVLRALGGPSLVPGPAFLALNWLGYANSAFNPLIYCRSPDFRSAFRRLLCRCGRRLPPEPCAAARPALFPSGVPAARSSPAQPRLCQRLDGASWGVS

Row | Activity [1] [%] | IC50 [2] [nM] | Compound | further results
1 | 6 | 241 | CCCCCNC(=O)Nc1ccc(S(=O)(=O)Nc2ccc(CC(C)(C)N)cc2)cc1 | –
2 | – | – | CCCCCCNC(=O)Nc1ccc(S(=O)(=O)Nc2ccc(CC(C)(C)O)cc2)cc1 | inhibition [3]: 48%
3 | 1 | 263 | CC(C)(N)Cc1ccc(NS(=O)(=O)c2ccc(NC(=O)Nc3ccccc3)cc2)cc1 | –
4 | 1 | 846 | CC(C)NC(=O)Nc1ccc(S(=O)(=O)Nc2ccc(CC(C)(C)N)cc2)cc1 | –
5 | 3 | 310 | CCCCCCNC(=O)Nc1ccc(S(=O)(=O)Nc2ccc(CCC(C)(C)N)cc2)cc1 | –
6 | 13 | 625 | CCCCCCNC(=O)Nc1ccc(S(=O)(=O)Nc2cccc(CCN)c2)cc1 | –
7 | 51 | 429 | CCCCCCNC(=O)Nc1ccc(S(=O)(=O)Nc2cccc(CCCN)c2)cc1 | –
8 | 4 | 46 | CCCCCCNC(=O)Nc1ccc(S(=O)(=O)Nc2ccc(CC(C)(C)N)cc2)cc1 | IC50 [4]: 5200 nM; EC50 [5]: > 10000 nM
9 | 5 | 1720 | CCCCCCNC(=O)Nc1ccc(S(=O)(=O)Nc2ccc(CN)cc2)cc1 | –
10 | 1 | 28 | CCCCc1ccc(NC(=O)Nc2ccc(S(=O)(=O)Nc3ccc(CC(C)(C)N)cc3)cc2)cc1 | –
11 | 5 | 272 | CCCCCCNC(=O)Nc1ccc(S(=O)(=O)Nc2ccc(CCN)cc2)cc1 | –
12 | – | – | CCCCCCNC(=O)Nc1ccc(S(=O)(=O)Nc2ccc(CC)cc2)cc1 | inhibition [3]: 47%
13 | 0 | 8 | CC(C)c1ccc(NC(=O)Nc2ccc(S(=O)(=O)Nc3ccc(CC(C)(C)N)cc3)cc2)cc1 | –
14 | 1 | 30 | CCCCCCNC(=O)Nc1ccc(S(=O)(=O)Nc2ccc(CC(C)(C)NCC)cc2)cc1 | –
15 | 3 | 69 | Cc1cccc(NC(=O)Nc2ccc(S(=O)(=O)Nc3ccc(CC(C)(C)N)cc3)cc2)c1 | –
16 | 3 | 97 | CCCCCCCNC(=O)Nc1ccc(S(=O)(=O)Nc2ccc(CC(C)(C)N)cc2)cc1 | –
17 | 1 | 16 | CC(C)(N)Cc1ccc(NS(=O)(=O)c2ccc(NC(=O)Nc3ccc(C(C)(C)C)cc3)cc2)cc1 | –
18 | – | 21 | CC(C)(N)Cc1ccc(NS(=O)(=O)c2ccc(NC(=O)NCc3cccc4ccccc34)cc2)cc1 | –
19 | 2 | 444 | CCCCCCNC(=O)Nc1ccc(S(=O)(=O)Nc2ccc(CC(C)(C)CN)cc2)cc1 | –
20 | 1 | 138 | CC(C)(N)Cc1ccc(NS(=O)(=O)c2ccc(NC(=O)NCCc3ccccc3)cc2)cc1 | –
21 | 1 | 14 | CCc1ccc(NC(=O)Nc2ccc(S(=O)(=O)Nc3ccc(CC(C)(C)N)cc3)cc2)cc1 | –
22 | 1 | 161 | Cc1ccccc1NC(=O)Nc1ccc(S(=O)(=O)Nc2ccc(CC(C)(C)N)cc2)cc1 | –
23 | – | 2 | CC(C)(N)Cc1ccc(NS(=O)(=O)c2ccc(NC(=O)NC(C)(C)c3cccc4ccccc34)cc2)cc1 | –
24 | 4 | 128 | CC(C)(N)Cc1ccc(NS(=O)(=O)c2ccc(NC(=O)NCc3ccccc3)cc2)cc1 | –
25 | 1 | 682 | CCCCCCNC(=O)Nc1ccc(S(=O)(=O)Nc2ccc(CC(C)(C)NCC(F)(F)F)cc2)cc1 | –
26 | – | – | CCCCCCNC(=O)Nc1ccc(S(=O)(=O)Nc2ccc(CC(C)(C)NC[C@H](O)COc3ccc(O)cc3)cc2)cc1 | IC50 [6]: 13 nM; IC50 [7]: 40 nM
27 | – | 4300 | CCCCCCNC(=O)Nc1ccc(S(=O)(=O)Nc2ccccc2)cc1 | –
28 | 3 | 77 | Cc1ccc(NC(=O)Nc2ccc(S(=O)(=O)Nc3ccc(CC(C)(C)N)cc3)cc2)cc1 | –
29 | 1 | 108 | CCCCCCNC(=O)Nc1ccc(S(=O)(=O)Nc2ccc(CCCN)cc2)cc1 | –

Row | Compound | Activity [1] [%] | IC50 [2] [nM] | further results
30 | CCCNC(=O)Nc1ccc(S(=O)(=O)Nc2ccc(CC(C)(C)N)cc2)cc1 | 1 | 1650 | –
31 | CCNC(=O)Nc1ccc(S(=O)(=O)Nc2ccc(CC(C)(C)N)cc2)cc1 | 4 | 5620 | –
32 | CCCCNC(=O)Nc1ccc(S(=O)(=O)Nc2ccc(CC(C)(C)N)cc2)cc1 | 1 | 474 | –
